These results are taken from ChEMBL document CHEMBL3352094, “Trehalose- and glucose-derived glycoamphiphiles: small-molecule and nanoparticle Toll-like receptor 4 (TLR4) modulators” (J Med Chem, 2014).

The target in data set [1] is T1, Toll-like receptor 4 (Homo sapiens, UniProt O00206). Briefly: Inhibition of LPS-induced TLR4 activation (unknown origin) expressed in HEK293 Blue cells compound treated for 30 mins prior LPS treatment measured after 2 to 4 hrs by spectrophotometry. The class given is cell-based. The gist of the method: (§1)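 HEK-Blue cells stably transfected with TLR4, MD-2 and CD14 carry a secreted alkaline phosphatase reporter under an NF-κB/AP-1-inducible promoter. TLR4 activation by endotoxin was monitored through secreted alkaline phosphatase.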

In data set [2] the target is T1, Toll-like receptor 4. The data set is described as follows: Agonist activity at TLR4 (unknown origin) expressed in HEK293 Blue cells measured after 2 to 4 hrs by spectrophotometry. The class given is cell-based. The gist of the method: as §1
The test system of a further data set is HEK293. The data set is described as follows: Cytotoxicity against HEK-Blue cells after 3 hrs by MTT assay. The class given is cell-based. The conditions noted are these: human, hek293, 3 h. (Tetrazolium assays rely on reduction of a dye to a coloured formazan, in cell work by metabolically active cells.)
The target in data set [3] is T1, Toll-like receptor 4. Briefly: Agonist activity at human TLR4 expressed in HEK293 cells co-transfected with human MD-2/CD14 assessed as receptor signal after 2 to 4 hrs by dual luciferase reporter gene assay. The data set is classed as cell-based. The gist of the method:
(§2)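 Cells were treated with increasing compound concentrations, with or without LPS stimulation (5 nM). Signal is dual-luciferase, normalized, and representative of three independent experiments.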
Background: A reporter such as luciferase makes a cellular process visible.

The target of data set [4] is T2, Toll-like receptor 4 (Mus musculus) (UniProt Q9QUK6).
T2 sequence (whole entry): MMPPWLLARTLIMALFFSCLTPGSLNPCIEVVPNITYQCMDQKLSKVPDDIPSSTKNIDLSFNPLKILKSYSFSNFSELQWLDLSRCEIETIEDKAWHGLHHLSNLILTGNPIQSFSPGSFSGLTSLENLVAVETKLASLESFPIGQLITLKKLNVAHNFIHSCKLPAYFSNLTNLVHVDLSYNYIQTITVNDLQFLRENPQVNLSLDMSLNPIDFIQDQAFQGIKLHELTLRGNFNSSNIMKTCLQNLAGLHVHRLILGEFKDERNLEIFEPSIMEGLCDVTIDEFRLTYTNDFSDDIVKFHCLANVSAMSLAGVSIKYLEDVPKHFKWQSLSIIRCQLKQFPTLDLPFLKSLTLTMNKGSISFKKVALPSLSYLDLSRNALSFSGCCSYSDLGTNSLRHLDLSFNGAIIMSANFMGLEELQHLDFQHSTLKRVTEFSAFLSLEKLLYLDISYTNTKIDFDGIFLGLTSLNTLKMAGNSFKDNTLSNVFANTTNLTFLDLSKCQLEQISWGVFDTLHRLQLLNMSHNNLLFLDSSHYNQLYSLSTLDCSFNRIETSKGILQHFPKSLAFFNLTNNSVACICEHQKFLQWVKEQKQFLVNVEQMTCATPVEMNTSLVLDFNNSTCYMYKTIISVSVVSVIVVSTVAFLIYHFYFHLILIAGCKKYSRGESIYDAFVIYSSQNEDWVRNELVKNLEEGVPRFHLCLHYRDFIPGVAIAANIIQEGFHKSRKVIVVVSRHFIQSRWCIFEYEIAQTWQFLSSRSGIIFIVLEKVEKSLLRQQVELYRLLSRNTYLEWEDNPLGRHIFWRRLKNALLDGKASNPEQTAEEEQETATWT
The data set is described as follows: Agonist activity at mouse TLR4 expressed in HEK293 cells co-transfected with mouse MD-2/CD14 assessed as receptor signal after 2 to 4 hrs by dual luciferase reporter gene assay. The class given is cell-based. The gist of the method:
as §2

The target of data set [5] is T1, Toll-like receptor 4. The data set is described as follows: Antagonist activity at human TLR4 expressed in HEK293 cells co-transfected with human MD-2/CD14 assessed as inhibition of LPS-stimulated receptor signal after 2 to 4 hrs by dual luciferase reporter gene assay. The class given is cell-based. The gist of the method:
as §2

The target in data set [6] is T2, Toll-like receptor 4 (Mus musculus). The data set is described as follows: (§3) Antagonist activity at mouse TLR4 expressed in HEK293 cells co-transfected with mouse MD-2/CD14 assessed as inhibition of LPS-stimulated receptor signal after 2 to 4 hrs by dual luciferase reporter gene assay. The data set is classed as cell-based. The gist of the method: as §2
The target of data set [7] is T3, Toll-like receptor 4 (Mus musculus, UniProt Q9QUK6).
T3 sequence (Q9QUK6 whole entry): T2 sequence (whole entry)
Described as §3. The data set is classed as cell-based. Put shortly: as §2

The target in data set [8] is T2, Toll-like receptor 4 (Mus musculus). Briefly: Antagonist activity at mouse TLR4 in mouse BMDM cells assessed as inhibition of LPS-stimulated IL-6 production compound treated for 1 hr before LPS challenge by ELISA. The data set is classed as cell-based. Put shortly: (§4)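 Bone marrow-derived murine macrophages in RPMI with 10% FBS were pretreated with compound (0–2 µM), and LPS was added 1 hour later. After overnight incubation, IL-6 and TNF-α in the medium were measured by ELISA. Cells not given LPS served as negative controls.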
On the technique in general: ELISA stands for enzyme-linked immunosorbent assay.

For data set [9] the target is unchanged. Briefly: Antagonist activity at mouse TLR4 in mouse BMDM cells assessed as inhibition of LPS-stimulated TNFalpha production compound treated for 1 hr before LPS challenge by ELISA. The data set is classed as cell-based. The gist of the method: as §4
A short description of data set [10]: Amphiphilicity of the compound assessed as critical micelle concentration by spectrofluorophotometry. The data set is classed as physicochemical. Put shortly:
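The CMC in aqueous solution was determined from the polarity-dependent change in the fluorescence spectrum of pyrene as it partitions into micelles formed by the compound.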

The target of data set [11] is T2, Toll-like receptor 4 (Mus musculus). Briefly: Activation of mouse TLR4 in mouse BMDM cells by ELISA. The data set is classed as cell-based.
Data set [12] addresses T1, Toll-like receptor 4. Briefly: Agonist activity at TLR4 (unknown origin) expressed in HEK293 Blue cells measured after 2 to 4 hrs by spectrophotometry.
Data set [13] deals with T2, Toll-like receptor 4 (Mus musculus). The data set is described as follows: Antagonist activity at mouse TLR4 in mouse BMDM cells assessed as inhibition of LPS-stimulated IL-6 production at 1 to 2 uM for 1 hr before LPS treatment by ELISA. The data set is classed as cell-based. Put shortly: as §4
The target is the same in data set [14]. The data set is described as follows: Antagonist activity at mouse TLR4 in mouse BMDM cells assessed as inhibition of LPS-stimulated TNFalpha production at 1 to 2 uM for 1 hr before LPS treatment by ELISA. The class given is cell-based. The gist of the method:
as §4

For data set [15] the target is unchanged. The data set is described as follows: Antagonist activity at mouse TLR4 in mouse BMDM cells assessed as inhibition of LPS-stimulated IL-6 production at 0.1 to 0.5 uM for 1 hr before LPS treatment by ELISA. The data set is classed as cell-based. The gist of the method: as §4
Data set [16] shares this target. The data set is described as follows: Antagonist activity at mouse TLR4 in mouse BMDM cells assessed as inhibition of LPS-stimulated TNFalpha production at 0.1 to 0.5 uM for 1 hr before LPS treatment by ELISA. The data set is classed as cell-based. Put shortly: as §4
Another data set relates to Mus musculus. The data set is described as follows: Immunosuppressive C57/B16 mouse assessed as inhibition of LPS-induced immune activation measured as TNFalpha secretion at 2 x 10^-7 mol, ip 1 hr prior LPS challenge by ELISA. The data set is classed as functional, organism-based. The gist of the method: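 C57/Bl6 mice were given compound i.p. at 2·10^-7 mol/mouse, then LPS i.p. (1·10^-9 mol/mouse) 1 hour later. Sera were collected three hours after LPS and serum TNF-α concentration was determined.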

Active and inactive are the calls of the source. The rule behind the calls is not given here.

T1 sequence (O00206 whole entry): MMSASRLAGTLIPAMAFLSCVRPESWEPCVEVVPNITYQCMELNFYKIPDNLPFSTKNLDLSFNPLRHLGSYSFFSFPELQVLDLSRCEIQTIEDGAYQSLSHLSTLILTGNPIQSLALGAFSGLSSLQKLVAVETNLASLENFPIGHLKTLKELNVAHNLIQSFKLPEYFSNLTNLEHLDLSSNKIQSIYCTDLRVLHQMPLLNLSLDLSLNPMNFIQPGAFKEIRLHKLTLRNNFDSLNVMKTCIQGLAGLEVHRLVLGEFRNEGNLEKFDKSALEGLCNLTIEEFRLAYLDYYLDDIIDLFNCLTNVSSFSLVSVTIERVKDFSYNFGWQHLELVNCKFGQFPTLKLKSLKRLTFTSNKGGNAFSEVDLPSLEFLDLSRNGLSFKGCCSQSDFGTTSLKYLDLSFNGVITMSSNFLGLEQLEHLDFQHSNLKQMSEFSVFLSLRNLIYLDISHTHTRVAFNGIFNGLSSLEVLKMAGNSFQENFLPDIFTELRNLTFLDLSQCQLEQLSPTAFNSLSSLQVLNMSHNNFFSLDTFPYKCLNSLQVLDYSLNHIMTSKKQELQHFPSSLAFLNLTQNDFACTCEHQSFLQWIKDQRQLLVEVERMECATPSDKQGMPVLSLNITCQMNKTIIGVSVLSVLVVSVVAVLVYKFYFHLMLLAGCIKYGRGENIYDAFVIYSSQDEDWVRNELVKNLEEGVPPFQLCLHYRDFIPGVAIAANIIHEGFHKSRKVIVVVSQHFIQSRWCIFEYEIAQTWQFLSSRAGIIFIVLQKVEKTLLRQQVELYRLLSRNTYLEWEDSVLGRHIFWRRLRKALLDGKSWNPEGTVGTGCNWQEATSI

Broadly, the IC50 is the midpoint of a concentration-inhibition curve. `CCCCCC(=O)O[C@@H]1[C@@H](OC(=O)CCCCC)[C@@H](OC)O[C@H](CSCCNC(=S)NCCN(CCN)CCN)[C@H]1OC(=O)CCCCC.Cl`: the results for the IC50 against Toll-like receptor 4 [1], at Toll-like receptor 4 [5] and on Toll-like receptor 4 [7] were 3700 nM, 3900 nM and 3300 nM, respectively. Further, the inhibition entry (on Toll-like receptor 4 [1]; at Toll-like receptor 4 [5]; in [6]) was “Dose-dependent effect” in each case. For the same compound, the outcome (at Toll-like receptor 4 [2]; on Toll-like receptor 4 [3]; in [4]; in data set [11]; on Toll-like receptor 4 [12]) was inactive. In addition, in the data set on HEK293, the Activity result is “Non-toxic”. In addition, the inhibition entry in [8] and in data set [9] was “inactive” throughout. Further, the CMC in [10] was 59.7 µM.
Consider `CCCCCCCCCCCCCCO[C@H]1[C@@H](OC)O[C@H](CSCCN)[C@@H](O)[C@@H]1OCCCCCCCCCCCCCC`, for which, on Toll-like receptor 4 [1], the inhibition entry is “inactive”. Besides, the outcome (at Toll-like receptor 4 [3]; in data set [4]; on Toll-like receptor 4 [5]; in [6]) was inactive.
For `CCCCCCCCCCCCCCO[C@@H]1[C@H](OCCCCCCCCCCCCCC)[C@@H](O[C@H]2O[C@H](CSCCN)[C@@H](OCCCCCCCCCCCCCC)[C@H](OCCCCCCCCCCCCCC)[C@H]2OCCCCCCCCCCCCCC)O[C@H](CSCCN)[C@H]1OCCCCCCCCCCCCCC`, the inhibition entry at Toll-like receptor 4 [1] was “inactive”. Moreover, the outcome (on Toll-like receptor 4 [3]; in data set [4]; at Toll-like receptor 4 [5]; in [6]) was inactive.
Turning to `CCCCCCO[C@@H]1[C@@H](OCCCCCC)[C@@H](OC)O[C@H](CN)[C@H]1OCCCCCC`, the inhibition entry at Toll-like receptor 4 [1] is “inactive”. The result (on Toll-like receptor 4 [3]; in [4]; at Toll-like receptor 4 [5]; in data set [6]) was inactive.
In the case of `CCCCCC(=O)O[C@@H]1[C@H](OC(=O)CCCCC)[C@@H](O[C@H]2O[C@H](Cn3cc(CNC(=S)NCCN)nn3)[C@@H](OC(=O)CCCCC)[C@H](OC(=O)CCCCC)[C@H]2OC(=O)CCCCC)O[C@H](Cn2cc(CNC(=S)NCCN)nn2)[C@H]1OC(=O)CCCCC`, the IC50 is 5000 nM against Toll-like receptor 4 [1], 600 nM on Toll-like receptor 4 [5] and 600 nM on Toll-like receptor 4 [7]. Also, the inhibition entry (at Toll-like receptor 4 [1]; at Toll-like receptor 4 [5]; in [6]) was “Dose-dependent effect” throughout. Further, the result (at Toll-like receptor 4 [2]; on Toll-like receptor 4 [3]; in data set [4]; at Toll-like receptor 4 [12]) was inactive. The Activity result in the data set with HEK293 is “Non-toxic”. Also, the CMC in [10] is 10.9 µM.
Turning to `CCCCCCO[C@H]1[C@@H](OC)O[C@H](CSCCN)[C@@H](O)[C@@H]1OCCCCCC`, the inhibition result at Toll-like receptor 4 [1] was “inactive”. The outcome (at Toll-like receptor 4 [3]; in [4]; at Toll-like receptor 4 [5]; in [6]) was inactive.
Turning to `CCCCCC(=O)O[C@@H]1[C@H](OC(=O)CCCCC)[C@@H](O[C@H]2O[C@H](Cn3cc(CN(CCN)CCN)nn3)[C@@H](OC(=O)CCCCC)[C@H](OC(=O)CCCCC)[C@H]2OC(=O)CCCCC)O[C@H](Cn2cc(CN(CCN)CCN)nn2)[C@H]1OC(=O)CCCCC`, the IC50 is 600 nM against Toll-like receptor 4 [1], 200 nM on Toll-like receptor 4 [5] and 200 nM on Toll-like receptor 4 [7]. For the same compound, the inhibition result (on Toll-like receptor 4 [1]; on Toll-like receptor 4 [5]; in [6]; in data set [13]; in [14]) was “Dose-dependent effect” throughout. Also, the result (at Toll-like receptor 4 [2]; on Toll-like receptor 4 [3]; in [4]; on Toll-like receptor 4 [12]) was inactive. Moreover, in the data set with HEK293, the Activity result is “Non-toxic”. The inhibition entry in data set [15] and in data set [16] was “inactive” in each case. Moreover, the CMC in data set [10] came to 350 µM. In addition, in the data set on Mus musculus, the inhibition result is “Active”.
Regarding `CCCCCC(=O)O[C@@H]1[C@@H](OC(=O)CCCCC)[C@@H](OC)O[C@H](Cn2cc(CN(CCNC(=S)NCCN)CCNC(=S)NCCN)nn2)[C@H]1OC(=O)CCCCC`, on Toll-like receptor 4 [1], the inhibition entry is “inactive”. Further, the result (at Toll-like receptor 4 [3]; in data set [4]; on Toll-like receptor 4 [5]; in data set [6]) was inactive.
As for `CCCCCCO[C@@H]1[C@H](OCCCCCC)[C@@H](O[C@H]2O[C@H](CSCCN)[C@@H](OCCCCCC)[C@H](OCCCCCC)[C@H]2OCCCCCC)O[C@H](CSCCN)[C@H]1OCCCCCC`, the inhibition result at Toll-like receptor 4 [1] is “inactive”. Besides, the result (at Toll-like receptor 4 [3]; in data set [4]; on Toll-like receptor 4 [5]; in [6]) was inactive.
In the case of `CCCCCC(=O)O[C@@H]1[C@H](OC(=O)CCCCC)[C@@H](O[C@H]2O[C@H](CSCCN)[C@@H](OC(=O)CCCCC)[C@H](OC(=O)CCCCC)[C@H]2OC(=O)CCCCC)O[C@H](CSCCN)[C@H]1OC(=O)CCCCC`, the values for the IC50 against Toll-like receptor 4 [1], at Toll-like receptor 4 [5] and at Toll-like receptor 4 [7] were 1300 nM, 1400 nM and 800 nM, respectively. Moreover, the inhibition entry (at Toll-like receptor 4 [1]; on Toll-like receptor 4 [5]; in [6]) was “Dose-dependent effect” in each case. Further, the result (on Toll-like receptor 4 [2]; at Toll-like receptor 4 [3]; in data set [4]; in [11]; on Toll-like receptor 4 [12]) was inactive. Moreover, in the data set on HEK293, the Activity entry is “Non-toxic”. The inhibition result in data set [8] and in data set [9] was “inactive” each time. In addition, the CMC in [10] was found to be 97.7 µM.
